In brackets after ≈: the same amount, converted by molar mass. Activity calls are given as the source filed them. The calls are words filed in the database; no cut-off is given here.
Tests used:
Escherichia coli [1] = assay: Antimicrobial activity against Escherichia coli INCQS 00033 ATCC 25922 assessed as zone of inhibition at 5 mg/ml after 18 to 24 hrs by disc diffusion method; assay type: functional; settings: ATCC 25922 INCQS 00033, read-out: IZ
Staphylococcus aureus [2] = assay: Antimicrobial activity against methicillin-resistant Staphylococcus aureus BMB9393 assessed as zone of inhibition at 5 mg/ml after 18 to 24 hrs by disc diffusion method; assay type: functional; settings: read-out: IZ
Pseudomonas aeruginosa [3] = assay: Antimicrobial activity against Pseudomonas aeruginosa INCQS 00099 ATCC 27853 assessed as zone of inhibition at 5 mg/ml after 18 to 24 hrs by disc diffusion method; assay type: functional; settings: read-out: IZ
Proteus mirabilis = assay: Antimicrobial activity against Proteus mirabilis INCQS 00095 ATCC 15290 assessed as zone of inhibition at 5 mg/ml after 18 to 24 hrs by disc diffusion method; assay type: functional; settings: read-out: IZ
Staphylococcus aureus [4] = assay: Antimicrobial activity against Staphylococcus aureus INCQS 00015 ATCC 25923 assessed as zone of inhibition at 5 mg/ml after 18 to 24 hrs by disc diffusion method; assay type: functional; settings: read-out: IZ
[5] = tested on: Staphylococcus epidermidis; assay: Antimicrobial activity against Staphylococcus epidermidis INCQS 00016 ATCC 12228 assessed as zone of inhibition at 5 mg/ml after 18 to 24 hrs by disc diffusion method; assay type: functional; settings: ATCC 12228 INCQS 00016, read-out: IZ
Klebsiella pneumoniae = assay: Antimicrobial activity against Klebsiella pneumoniae INCQS 00083 ATCC 4352 assessed as zone of inhibition at 5 mg/ml after 18 to 24 hrs by disc diffusion method; assay type: functional; settings: read-out: IZ
[6] = Hemolytic activity against human erythrocytes assessed as hemolysis at 200 ug/ml after 3 hrs by spectrophotometric analysis relative to control; assay type: ADME, cell-based, Erythrocyte; settings: read-out: Activity
Summary of the method: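 Erythrocytes collected in citrate tubes, washed three times with PBS pH 7.4 by centrifugation and resuspended in PBS. Incubated with compounds at 200 µg/mL for 3 h at 37°C. Released hemoglobin was read in the supernatant at 545 nm against 1% Triton X-100 (complete lysis) and 1% DMSO (negative control). Below 10% hemolysis was taken as hemocompatible. Three independent experiments.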

Enterococcus faecalis = assay: Antimicrobial activity against Enterococcus faecalis INCQS 00234 ATCC 29212 assessed as zone of inhibition at 5 mg/ml after 18 to 24 hrs by disc diffusion method; assay type: functional; settings: ATCC 29212 INCQS 00234, read-out: IZ
Staphylococcus simulans [7] = assay: Antimicrobial activity against Staphylococcus simulans INCQS 00254 ATCC 27851 assessed as zone of inhibition at 5 mg/ml after 18 to 24 hrs by disc diffusion method; assay type: functional; settings: read-out: IZ
Pseudomonas aeruginosa [8] = assay: Bactericidal activity against Pseudomonas aeruginosa INCQS 00099 ATCC 27853 incubated for 24 hrs followed by transfer of microbial suspension to agar plates and measured after 24 hrs post transfer by resazurin dye-based colorimetric analysis; assay type: functional; settings: INCQS 00099 ATCC 27853, 24 h, read-out: MBC99.9
Summary of the method: (§1)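 For MBC, 10 µL from each clear MIC well was plated on agar and incubated 24 h at 37°C. MBC is the minimum concentration inhibiting 99.9% of growth. […] Triplicate.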

Staphylococcus simulans [9] = assay: Antimicrobial activity against Staphylococcus simulans INCQS 00254 ATCC 27851 at 256 ug/ml after 24 hrs by microdilution assay; assay type: functional, organism-based
Escherichia coli [10] = assay: Antimicrobial activity against Escherichia coli INCQS 00033 ATCC 25922 after 24 hrs by microdilution assay; assay type: functional; settings: ATCC 25922 INCQS 00033, 24 h
Staphylococcus aureus [11] = assay: Bactericidal activity against methicillin-resistant Staphylococcus aureus BMB9393 at 256 ug/ml incubated for 24 hrs followed by transfer of microbial suspension to agar plates and measured after 24 hrs post transfer by resazurin dye-based colorimetric analysis; assay type: functional, organism-based
Summary of the method: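 From MIC wells with no visible growth, 10 µL is transferred to agar plates and incubated 24 h at 37°C. MBC is the minimum concentration inhibiting 99.9% of growth. […] Triplicate.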

Escherichia coli [12] = assay: Ratio of MBC99.9 to MIC for Escherichia coli INCQS 00033 ATCC 25922; assay type: functional, ATCC 25922 INCQS 00033
Summary of the method: (§2)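 MBC/MIC ratio from the 24 h, 37°C microdilution MIC and the agar-plating MBC (99.9% growth inhibition). A ratio ≤2 was classed as bactericidal and ≥4 as bacteriostatic.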

Staphylococcus simulans [13] = assay: Bactericidal activity against Staphylococcus simulans INCQS 00254 ATCC 27851 at 256 ug/ml incubated for 24 hrs followed by transfer of microbial suspension to agar plates and measured after 24 hrs post transfer by resazurin dye-based colorimetric analysis; assay type: functional, organism-based; summary of the method: as §1
Staphylococcus aureus [14] = assay: Bactericidal activity against Staphylococcus aureus INCQS 00015 ATCC 25923 at 256 ug/ml incubated for 24 hrs followed by transfer of microbial suspension to agar plates and measured after 24 hrs post transfer by resazurin dye-based colorimetric analysis; assay type: functional, organism-based; summary of the method: as §1
Pseudomonas aeruginosa [15] = assay: Ratio of MBC99.9 to MIC for Pseudomonas aeruginosa INCQS 00099 ATCC 27853; assay type: functional; summary of the method: as §2
Staphylococcus aureus [16] = assay: Antimicrobial activity against methicillin-resistant Staphylococcus aureus BMB9393 at 256 ug/ml after 24 hrs by microdilution assay; assay type: functional, organism-based
[17] = tested on: Staphylococcus epidermidis; assay: Ratio of MBC99.9 to MIC for Staphylococcus epidermidis INCQS 00016 ATCC 12228; assay type: functional, ATCC 12228 INCQS 00016; summary of the method: as §2
Staphylococcus aureus [18] = assay: Antimicrobial activity against Staphylococcus aureus INCQS 00015 ATCC 25923 at 256 ug/ml after 24 hrs by microdilution assay; assay type: functional, organism-based
[19] = tested on: Staphylococcus epidermidis; assay: Bactericidal activity against Staphylococcus epidermidis INCQS 00016 ATCC 12228 incubated for 24 hrs followed by transfer of microbial suspension to agar plates and measured after 24 hrs post transfer by resazurin dye-based colorimetric analysis; assay type: functional; settings: ATCC 12228 INCQS 00016, 24 h, read-out: MBC99.9; summary of the method: as §1
Pseudomonas aeruginosa [20] = assay: Antimicrobial activity against Pseudomonas aeruginosa INCQS 00099 ATCC 27853 after 24 hrs by microdilution assay; assay type: functional; settings: INCQS 00099 ATCC 27853, 24 h
[21] = tested on: Staphylococcus epidermidis; assay: Antimicrobial activity against Staphylococcus epidermidis INCQS 00016 ATCC 12228 after 24 hrs by microdilution assay; assay type: functional; settings: ATCC 12228 INCQS 00016, 24 h
Escherichia coli [22] = assay: Bactericidal activity against Escherichia coli INCQS 00033 ATCC 25922 incubated for 24 hrs followed by transfer of microbial suspension to agar plates and measured after 24 hrs post transfer by resazurin dye-based colorimetric analysis; assay type: functional; settings: ATCC 25922 INCQS 00033, 24 h, read-out: MBC99.9; summary of the method: as §1

Structure (SMILES)	zone of inhibition at 5000 µg/mL (Escherichia coli [1]) [mm]	zone of inhibition at 5000 µg/mL (Staphylococcus aureus [2]) [mm]	zone of inhibition at 5000 µg/mL (Pseudomonas aeruginosa [3]) [mm]	zone of inhibition at 5000 µg/mL (Proteus mirabilis) [mm]	zone of inhibition at 5000 µg/mL (Staphylococcus aureus [4]) [mm]	zone of inhibition at 5000 µg/mL [5] [mm]	zone of inhibition at 5000 µg/mL (Klebsiella pneumoniae) [mm]	hemolysis at 3 h, 200 ug/ml [6] [%]	zone of inhibition at 5000 µg/mL (Enterococcus faecalis) [mm]	zone of inhibition at 5000 µg/mL (Staphylococcus simulans [7]) [mm]	further results
COC(=O)c1c(C)nc(C)c2c1C(=O)C(Cl)=C(NC[C@H]1O[C@@H]3OC(C)(C)O[C@@H]3[C@H]3OC(C)(C)O[C@H]31)C2=O	0	0	0	0	0	0	0	< 10	0	0	–
O=C(O)c1cn(C2CC2)c2cc(N3CCNCC3)c(F)cc2c1=O [CIPROFLOXACIN]	35	–	36	28	–	–	27	–	–	–	–
COC(=O)c1c(C)nc(C)c2c1C(=O)C(Br)=C(N)C2=O	30	22	28	0	23	22	0	10.1 to 14.4	0	17	MBC (Pseudomonas aeruginosa [8]): 32 µg/mL (≈ 94.4 µM); Activity (Staphylococcus simulans [9]): inactive; MIC (Escherichia coli [10]): 8 µg/mL (≈ 23.6 µM); Activity (Staphylococcus aureus [11]): inactive; Ratio (Escherichia coli [12]): 1; Activity (Staphylococcus simulans [13]): inactive; Activity (Staphylococcus aureus [14]): inactive; Ratio (Pseudomonas aeruginosa [15]): 1; Activity (Staphylococcus aureus [16]): inactive; Ratio [17]: 1; Activity (Staphylococcus aureus [18]): inactive; MBC [19]: 32 µg/mL (≈ 94.4 µM); MIC (Pseudomonas aeruginosa [20]): 32 µg/mL (≈ 94.4 µM); MIC [21]: 32 µg/mL (≈ 94.4 µM); MBC (Escherichia coli [22]): 8 µg/mL (≈ 23.6 µM)
CC1(C)O[C@H]2O[C@H](CNC3=CC(=O)c4ccccc4C3=O)[C@H](O)[C@H]2O1	0	0	0	0	0	0	0	< 10	0	0	–
COC(=O)c1c(C)nc(C)c2c1C(=O)C=C(N)C2=O	0	0	0	0	0	0	0	< 10	0	0	–
